# Screens (PubChem BioAssay)
# Rev-erbA mod: modulators of Rev-erb alpha DNA binding, primary screen, biochemical, FITC-DNA, fluorescence polarization, uHTS; AID 1259318, 2017; 0.79% of 370,000 active; activity, % at 10 µM; Rev-erbα–FITC-DNA binding, 90 min;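 active means activity above about 14%, limit read from the data; passing the limit was not always enough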;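 further: 0% = DMSO wells with 35 nM protein and 100% = DMSO wells with 750 nM protein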
# TbMetRS inhib: T. brucei MetRS inhibitors, primary screen, biochemical, luminescence | 0.4% of 360,000 active | inhibition, % at 11.9 µM | purified T. brucei MetRS, ATP depletion, Kinase-Glo luminescence | methionyl-tRNA synthetase (Trypanosoma brucei brucei) | AID 624268, 2012;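 active means inhibition above a per-plate cutoff of the control wells' mean inhibition plus 3 SD, cut at about 5.5% in these data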;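 further: 0% = DMSO wells median and 100% = median of wells with control inhibitor compound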
#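 Material – parasite MetRS enzyme · Medium – HEPES-MgCl2-KCl buffer plus DTT, spermine, BSA, pyrophosphatase · Reagent – ATP, methionine and E. coli bulk tRNA substrates · Times – 15 min enzyme-compound preincubation, 2 h reaction, 10 min detection, 25 °C · Measured by – luminescence of leftover ATP · Evaluation – percent inhibition relative to median high and low control wells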
# PG9 binder: binders of HIV-1 gp120 antibody PG9, primary screen, biochemical, TR-FRET. inhibition, % at 6.7 µM. 0.43% of 360,000 active. TR-FRET gp120-PG9 antibody binding. HIV-1 gp120 / PG9 antibody interaction. AID 624416, 2012; in the data active means inhibition above about 8.5%
# Rin1-Abl PPI inh: inhibitors of Rin1-Abl protein binding, primary screen, biochemical, TR-FRET; 0.4% of 360,000 active; inhibition, % at 7.35 µM; Tyrosine-protein kinase ABL1 (Homo sapiens) + Ras and Rab interactor 1 (Homo sapiens), …; in the data active means inhibition above about 5%, passing the limit was not always enough
# Rev-erbA confirm: modulators of Rev-erb alpha DNA binding, confirmation, biochemical, FITC-DNA, fluorescence polarization, single point; activation, % at 25 µM; 61% of 3,000 active; AID 1259319, 2017; 90 min; shares compounds with Rev-erbA mod;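 active means activation at or above a set limit, or at least 3 SD above the negative control mean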;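 further: 0% = 35 nM protein with DMSO and 100% = 750 nM protein high control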
# RORg DNA counter: modulation of RORgamma DNA binding, dose response, counter-screen for Rev-erb alpha modulator project, biochemical, fluorescence polarization, FITC-DNA | AID 1259320, 2017 | purified RORgamma protein-FITC-DNA binding | 8% of 910 active | IC50, µM | shares compounds with Rev-erbA mod;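 active means Compounds whose fitted half-maximal concentration for disrupting protein-DNA binding is below 10 micromolar; the record names Rev-erb in its text, so the target is in doubt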
# Active calls of the source: *; i = inactive; / = no result shown. A selection: hits, their analogues and other compounds. The true share with any hit is near 1.8%.
SMILES,Rev-erbA mod,TbMetRS inhib,PG9 binder,Rin1-Abl PPI inh,Rev-erbA confirm,others
Cc1noc(C)c1S(=O)(=O)N(CC(=O)Nc1ccc2c(c1)OCO2)c1ccc(C(C)C)cc1,-5,-1,1,2,/,
O=[N+]([O-])c1cc(-c2cnc3ccccc3n2)ccc1Cl,93*,0,-2,3,68*,RORg DNA counter=>40
O=C(COC(=O)CNS(=O)(=O)c1cccc(F)c1)NCCc1ccccc1,2,0,-3,2,/,
CN(C)c1ccc2nc3c(=O)[nH]c(=O)nc-3n(CC(O)C(O)C(O)CO)c2c1 (configuration not stated),33*,-1,-14,-23,37*,RORg DNA counter=i
COc1ccc(-c2cc(C(=O)OCC(=O)Nc3cc(C)on3)c3ccccc3n2)cc1OC,21*,0,-1,1,-4,
Cc1cc[n+](CC[n+]2ccc(C)cc2)cc1,-2,0,1,-3,/,
CN1C(=O)c2cc(NC(=O)Nc3ccccc3F)ccc2OC[C@H]2O[C@@H](CC(=O)NCc3ccc(-c4ccccc4)cc3)CC[C@@H]21,107*,/,/,/,70*,RORg DNA counter=>40
CCOC(=O)c1ccc2c(c1)sc(=NC(=O)c1ccco1)n2CCOC,35*,0,8,-1,25*,
COc1ccc(Cl)cc1C(=O)NCCN(C)C,-5,-1,-2,4,/,
Cc1c(N2C(=O)/C(=C/c3ccc(N(C)C)cc3)N(C)C2=S)c(=O)n(-c2ccccc2)n1C,22*,0,-17,-14,19*,
COc1ccc(N2CCN(C(=O)C(=O)c3c[nH]c4ccccc34)CC2)cc1,-1,5,-2,1,/,
COC(=O)C1CN(Cc2cn(Cc3ccc(C)cc3)nn2)CCS(=O)(=O)N1Cc1ccc(F)cc1 (configuration not stated),-8,/,/,/,/,
O=C(Nc1ccc(Oc2ccccc2)nc1)[C@H]1O[C@@H](n2ccc(=O)[nH]c2=O)[C@H](O)[C@@H]1O,20*,0,1,-2,-1,
CC1(C)CC(NCc2ccccc2)=CC(=S)N1,/,0,/,0,/,
O=C(N/N=C1\CCCc2ccccc21)c1ccccc1Cl,3,-1,1,2,/,
CCN(CC)c1ccc(NC(=O)c2ccc3c(c2)OCO3)cc1,16*,0,-11,-1,1,
CN(C)c1ncnc2c1ncn2[C@H]1CN(Cc2cccs2)C[C@@H](CO)O1,24*,0,0,-2,-1,
CC(C)Nc1nc(-c2ccncc2)nc(-c2ccc(Cl)cc2)c1C#N,20*,0,-3,4,9,
CC(=O)c1ccc(N2CCN(S(=O)(=O)c3ccc4c(c3)CC(C)N4C(=O)C3CC3)CC2)cc1 (configuration not stated),31*,0,1,-1,24*,
CCN(CC)C(=O)CSc1nc(C)cc(-c2cccs2)c1C#N,78*,0,0,-4,51*,RORg DNA counter=>40
CC1CCC2(CC1)NC(=O)N(CC(=O)c1ccc(CNC(=O)C(C)(C)C)s1)C2=O (configuration not stated),-4,0,-2,-3,/,
COc1ccc(-c2cc(-c3ccc(C)cc3)nc(SCc3nnc(-c4ccccc4)o3)c2C#N)cc1OC,80*,-1,-2,-2,37*,RORg DNA counter=>40
COc1ccc(-n2c(SCC(=O)Nc3ccc(S(=O)(=O)Nc4nccs4)cc3)nnc2-c2ccco2)cc1,-8,/,/,/,/,
Cc1cccc(CNC(=O)c2ccc3c(c2)N(C)CCS3)c1,-4,1,1,-7,/,
CC[n+]1c(/C=C/c2c[nH]c3ccccc23)ccc2cc(C)ccc21,126*,/,-14,/,102*,RORg DNA counter=>40
COc1ccccc1NC(=O)Cn1cnc2sc(C(=O)NCc3ccco3)c(C)c2c1=O,-4,-1,0,-1,/,
CCc1nc2ccc(C(=O)NCCCN3CCCC3=O)cn2c1N(CCC(C)C)CCN(C)C,-4,0,-1,-4,/,
Cc1ccc2nc(SCC(=O)NC3CC3)[nH]c2c1,3,0,-3,1,/,
